Screens (PubChem)
TAAR1 antag: human TAAR1 antagonism | 1.5% of 360,000 active | AID 624466 | inhibition, % at 3 µM | Q96RJ0 | CHO RD-HGA16 TAAR1, Fluo-8 calcium fluorescence, antagonist;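 active = inhibition above a per-plate cutoff, the mean inhibition of test compounds on that plate plus 3 SD, cut at about 49% in these data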
Target sequence (Q96RJ0 whole entry, looked up): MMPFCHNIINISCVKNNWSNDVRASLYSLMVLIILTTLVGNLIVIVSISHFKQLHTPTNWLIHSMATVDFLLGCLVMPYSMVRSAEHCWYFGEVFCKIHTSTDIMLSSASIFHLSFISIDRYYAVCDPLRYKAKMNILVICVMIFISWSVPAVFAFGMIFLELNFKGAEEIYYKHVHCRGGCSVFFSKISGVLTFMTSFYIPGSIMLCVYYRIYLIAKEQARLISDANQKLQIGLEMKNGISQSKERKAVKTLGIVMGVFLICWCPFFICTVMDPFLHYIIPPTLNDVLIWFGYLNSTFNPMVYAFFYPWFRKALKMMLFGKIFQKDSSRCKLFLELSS
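Assay system: RD-HGA16 CHO cells with stable hTAAR1 and Gα16 / Reagent: EC80 β-phenethylamine stimulus / Doses: 3 µM, single point / Timing: dye loading 75 min at 37 °C, then 30 min room temperature / Measured by: Fluo-8 intracellular calcium dye fluorescence, real-time kinetic reads / Controls: vehicle wells and EC80 agonist wells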
TAAR1 ag: human TAAR1 agonism | 0.99% of 360,000 active | activation, % at 3 µM | Q96RJ0 | AID 624467 | CHO RD-HGA16 TAAR1, Fluo-8 calcium fluorescence; vehicle wells 0%, saturating PEA agonist 100%;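 active = activation above the mean activation of all test compounds in the run plus 3 SD, cut at about 38% in these data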
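Benchmarks: low control DMSO, high control PEA (EC100); System: CHO RD-HGA16 cells carrying human TAAR1 plus Gα16; Detection: Fluo-8 fluorescence, 5 s baseline then 140 s kinetic read; Schedule: 17-24 h plating, Fluo-8 75 min 37 °C, 30 min RT; Read-out basis: % activation from peak over basal fluorescence ratio, DMSO-to-PEA scaled.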
GPR7 antagonist: blocks human GPR7 receptor signaling. P48145. GPR7-expressing cells, fluorescence antagonist assay. inhibition, % at 4.4 µM. 1.1% of 290,000 active. AID 1861; in the data active = inhibition above about 16%, passing the limit was not always enough;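 note: cells stimulated with the agonist NPW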
OX1R antag-1: human HCRTR1 antagonism; O43613; CHO/OX1R cells, Fluo-8 calcium fluorescence, orexin A; inhibition, % at 5 µM; 0.43% of 330,000 active;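 active = inhibition above its plate's threshold, mean inhibition of all tested compounds on the plate plus 3 SD, cut at about 37% in these data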
Target sequence (O43613 whole entry, looked up): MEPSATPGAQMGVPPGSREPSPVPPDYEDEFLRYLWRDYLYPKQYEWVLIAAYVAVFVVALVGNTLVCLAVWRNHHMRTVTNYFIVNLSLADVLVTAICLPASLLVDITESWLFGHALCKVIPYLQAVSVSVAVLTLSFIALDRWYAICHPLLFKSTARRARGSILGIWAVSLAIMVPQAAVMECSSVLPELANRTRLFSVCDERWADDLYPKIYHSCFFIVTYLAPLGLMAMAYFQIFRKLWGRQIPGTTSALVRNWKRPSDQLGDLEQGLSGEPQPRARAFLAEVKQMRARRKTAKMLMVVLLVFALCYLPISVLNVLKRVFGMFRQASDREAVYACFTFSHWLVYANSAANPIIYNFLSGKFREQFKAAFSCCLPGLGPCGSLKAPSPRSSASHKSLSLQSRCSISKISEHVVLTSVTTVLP
OX1R antag-2: OX1R (human) antagonism; 1.8% of 330,000 active; O43613; OX1R-expressing cells, FRET antagonist read-out; inhibition, % at 6.6 µM; AID 485270; in the data active = inhibition mostly above about 38%, no sharp cut-off; inactive = mostly below about 40%
CHO parental Ca: counter-screen for OX1R antagonists: effect in parental CHO cells; AID 463079; parental CHO-K1, ATP-induced calcium, Fluo-8 fluorescence; 0.63% of 330,000 active; inhibition, % at 5.6 µM;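 active = inhibition above that plate's mean sample inhibition plus 3 SD, cut at about 26% in these data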
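Assay system: untransfected parental CHO cell line. Also added: ATP agonist challenge. Dosing: one dose, 5.6 µM nominal. Measured by: Fluo-8 fluorescence. Read-out: % inhibition. Benchmarks: ATP wells versus no-ATP DMSO wells. Repeats: no replicates.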
nonsel antag count: nonselective antagonist in TAAR1 antagonist counter-screen. AID 651780. shares compounds with TAAR1 antag. 77% of 2,400 active. counterscreen cell line, calcium fluorescence, antagonist mode. inhibition, % at 3 µM; in the data active = inhibition above about 22%;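 note: CHO-Ga16 host cells stimulated with ATP at an EC80 level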
TAAR1 antag conf: human TAAR1 antagonism, confirmed. shares compounds with TAAR1 antag. TAAR1-expressing cells, fluorescence antagonist read-out. inhibition, % at 3 µM. 40% of 2,400 active. AID 651785; in the data active = inhibition above about 49%;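 note: CHO-Ga16 host cells challenged with agonist PEA near its EC80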
Ga16 ag counter: nonselective Ga16 agonist in TAAR1 antagonist counter-screen; activation, % at 3 µM; AID 651953; Ga16-expressing cells, calcium fluorescence, agonist counterscreen; shares compounds with TAAR1 antag; 18% of 2,400 active; in the data active = activation above about 12%
TAAR1 ag counter: TAAR1 agonism, antagonist counter-screen; shares compounds with TAAR1 antag; hTAAR1 cell line, fluorescence activation, agonist mode; activation, % at 3 µM; 2% of 2,400 active; in the data active = activation above about 37%;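 note: CHO cells stably expressing TAAR1 with calcium dye readout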
Numbers stand for hits; i = inactive; nt = not tested or not shown; ! = not confirmed by another sample. This is a sample that favours compounds with a hit; in the whole collection about 4.5% have one here.

SMILES	TAAR1 antag	TAAR1 ag	GPR7 antagonist	OX1R antag-1	OX1R antag-2	CHO parental Ca	nonsel antag count	TAAR1 antag conf	Ga16 ag counter	TAAR1 ag counter
COc1ccccc1S(=O)(=O)N(C)C[C@@H]1OCc2cnnn2CCCC(=O)N([C@H](C)CO)C[C@H]1C	i	i	nt	nt	nt	nt	nt	nt	nt	nt
O=C(Nc1cccc(S(=O)(=O)C(F)F)c1)c1ccc(S(=O)(=O)N2CCCCC2)cc1	64	i	i	i	i	i	35	i	i	i
O=C1N/C(=C/c2ccc(Br)cc2)C(O)=C1C=NCc1ccccc1	105	i	i	i	i	i	i	i	i	i
CCN(CC)CCCNc1nc2ccccc2c2nc(-c3ccncc3)nn12	i	i	i	i	i	i	nt	nt	nt	nt
O=C(NCCc1ccc(F)cc1)C(=O)NCC1CCCN1S(=O)(=O)c1ccccc1 (stereo not drawn)	64.8	i	nt	i	57.6	i	27.3	51.1	i	i
O=C(COc1ccc([N+](=O)[O-])cc1)N1CCc2ccccc2C1	i	i	i	i	i	i	nt	nt	nt	nt
COc1ccc(-c2[nH]c(-c3ccccc3)nc2SCC(=O)Nc2nccs2)cc1	49	i	i	i	i	i	i	i	i	i
Fc1ccc(C(CCCn2nnc(-c3cccnc3)n2)c2ccc(F)cc2)cc1	90.0	i	i	47.9	i	35.4	39.0	57.5	i	i
CC(=O)Nc1cc2nc3ccccc3oc-2cc1=O	i	i	nt	nt	nt	nt	nt	nt	nt	nt
COc1cccc(OC)c1C(=O)NC(=S)N1CCN(c2ccc(C(F)(F)F)cc2[N+](=O)[O-])CC1	81	i	i	i	i	i	31	51	i	i
CCOC(=O)N/N=C/c1c(C)c(C(=O)c2ccc(F)cc2)n2ccccc12	68	i	i	i	i	i	22	i	i	i
O=C(/C=C/c1ccccc1)c1ccc(NC2=NCCCS2)cc1	i	i	i	i	i	i	nt	nt	nt	nt
O=[N+]([O-])c1nccn1CC(O)CO (stereo not drawn)	i	i	nt	nt	nt	nt	nt	nt	nt	nt
O=C(c1cnc(N2CCN(c3ncccn3)CC2)c2ccccc12)N1CCN(c2ncccn2)CC1	59	i	i	i	i	i	32	49	i	i
CCCC1NC(=O)c2cc3ccccc3cc2-n2c1nc1cc(Cl)ccc1c2=O (stereo not drawn)	i	i	nt	nt	nt	nt	nt	nt	nt	nt
COc1ccc(N2CCN(CCCn3cnc4c(OC)ncnc43)CC2)cc1	i	i	nt	nt	nt	nt	nt	nt	nt	nt
N#CC1=C(SCC(=O)NC2CC2)NC(=O)C(C#N)C12CCCCC2 (stereo not drawn)	i	i	i	i	i	i	nt	nt	nt	nt
O=CC(=Cc1ccccc1)c1ccccc1	i	i	nt	nt	nt	nt	nt	nt	nt	nt
COC(=O)C1=C(C)N(Cc2ccc(C(F)(F)F)cc2)C(=NCc2ccc(C(F)(F)F)cc2)NC1c1ccccc1 (stereo not drawn)	i	i	nt	nt	nt	nt	nt	nt	nt	nt
CC(OC(=O)[C@@H]1CCCN1C(=O)c1cccs1)C(=O)Nc1cccc([N+](=O)[O-])c1 (stereo partly drawn)	65.7	i	nt	i	i	i	41.7	i	13.3	i
CCCCc1c(-c2ccccc2F)ncn1CCc1ccccc1OC	60	i	nt	nt	nt	nt	38	72	18	63
O=C(CCN1C(=O)C2C3C=CC(C3)C2C1=O)NCCc1ccccc1 (stereo not drawn)	52	i	i	i	i	i	i	52	i	i
CCOc1cc(/C=C(/C#N)c2nc3ccccc3[nH]2)ccc1Oc1ccc([N+](=O)[O-])cn1	65	i	i	i	i	i	54	66	i	i
CCCCNC(=O)c1nc(-c2ccncc2)oc1-c1ccccc1	i	i	nt	nt	nt	nt	nt	nt	nt	nt
C=CCC[C@@H](Cc1ccc(F)cc1)C(=O)OC[C@H](C)NC(=O)[C@@H](CC=C)CC(=O)N(CCO)Cc1ccccc1	i	i	nt	i	i	i	nt	nt	nt	nt
SMILES	TAAR1 antag	TAAR1 ag	GPR7 antagonist	OX1R antag-1	OX1R antag-2	CHO parental Ca	nonsel antag count	TAAR1 antag conf	Ga16 ag counter	TAAR1 ag counter
COc1ccc2cc(-c3[nH]ncc3CN3CCCN(c4ccccc4)CC3)ccc2c1	106	i	i	i	i	i	i	i	22	56
COc1ccc(N(CC(=O)NCCSc2ccccc2)S(=O)(=O)c2ccccc2)c(OC)c1	59	i	nt	i	i	i	33	55	i	i
COc1cc(CCc2ccccc2)c(C(=O)O)c(O)c1CC=C(C)C	i	i	nt	nt	nt	nt	nt	nt	nt	nt
Cc1cccc(CCNC(=O)C2CCN(S(=O)(=O)c3c(C)noc3C)CC2)c1	i	i	i	i	i	i	nt	nt	nt	nt
CC(C)Cn1c(N)c(C(=O)COC(=O)c2cc3ccccc3cc2O)c(=O)n(C)c1=O	i	i	nt	i	i	i	nt	nt	nt	nt
CCC(C)NC(=O)c1cc(-c2cccs2)nc2ccccc12 (stereo not drawn)	i	i	i	i	i	i	nt	nt	nt	nt
COc1cccc(CNC(=O)N2CCN(c3ccccc3Cl)CC2)c1	49	i	i	i	i	i	22	i	i	i
O=C(NCc1cccs1)c1cc(-c2ccccc2)nc2ccccc12	58	i	i	i	i	i	23	i	i	i
Fc1cc(F)cc(Nc2nc(Cl)nc(NC3CCCC3)n2)c1	55.7	i	nt	i	i	i	i	i	i	i
COc1ccc(C(C(=O)NCC2CCCO2)N(Cc2cccs2)C(=O)c2snc(C(N)=O)c2N)cc1 (stereo not drawn)	59	i	i	i	i	i	23	58	27	i
CCOC(=O)C1=C(C(=O)OCC)C2N(Cc3ccc(C#N)cc3)c3ccccc3[C@@]23C[C@@H](C(=O)OC)N(S(=O)(=O)c2c(C)noc2C)C3=N1 (stereo partly drawn)	i	i	nt	nt	nt	nt	nt	nt	nt	nt
COCCN1Cc2cccc(C(=O)Nc3cccc(OC)c3)c2C1=O	i	i	i	i	i	i	nt	nt	nt	nt
Cn1c(CSCc2ccc(F)cc2)nnc1SCC(=O)Nc1nccs1	i	i	i	i	i	i	nt	nt	nt	nt
Fc1ccc(-n2cc(-c3ccccc3)c3c(N4CCOCC4)ncnc32)cc1	67	i	i	i	i	i	i	i	i	i
O=C(COc1ccc(Cl)cc1)Nc1nc(-c2cccs2)cs1	68	i	i	i	i	i	23	i	i	i
